Assay results published in ChEMBL document CHEMBL1811868, “Structure-activity relationship of 2-hydroxy-2-aryl-2,3-dihydro-imidazo[1,2-a]pyrimidinium salts and 2N-substituted 4(5)-aryl-2-amino-1H-imidazoles as inhibitors of biofilm formation by Salmonella Typhimurium and Pseudomonas aeruginosa” (Bioorg Med Chem, 2011).
The source made the active and inactive calls. Unless noted, no cut-off for these calls is given here.

Tests used:
Pseudomonas aeruginosa [1] = assay: Antimicrobial activity against Pseudomonas aeruginosa PA14 assessed as inhibition of planktonic cell growth at IC50 after 24 hrs by […]; type: functional, organism-based
Procedure, shortened: (§1)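 Planktonic growth was followed by Bioscreen growth curves, not by crystal violet. Overnight cultures were diluted 1:200 in TSB 1/20 and received compound serially diluted in DMSO or EtOH, in triplicate, with solvent controls. Plates were shaken at 25 °C for at least 24 h, reading A600 every 15 min.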

Pseudomonas aeruginosa [2] = assay: Antimicrobial activity against Pseudomonas aeruginosa PA14 assessed as inhibition of planktonic cell growth at 40 uM after 24 hrs by […]; type: functional, organism-based; procedure, shortened: as §1
Pseudomonas aeruginosa [3] = assay: Antimicrobial activity against Pseudomonas aeruginosa PA14 assessed as inhibition of planktonic cell growth at 10 uM after 24 hrs by […]; type: functional, organism-based; procedure, shortened: as §1
Salmonella typhimurium [4] = assay: Antimicrobial activity against Salmonella Typhimurium ATCC 14028 assessed as inhibition of planktonic cell growth at 150 uM after 24 hrs by […]; type: functional, organism-based; conditions: Salmonella enterica subsp. enterica serovar Typhimurium; procedure, shortened: as §1
Pseudomonas aeruginosa [5] = assay: Antimicrobial activity against Pseudomonas aeruginosa PA14 assessed as inhibition of planktonic cell growth at 80 uM after 24 hrs by […]; type: functional, organism-based; procedure, shortened: as §1
Salmonella typhimurium [6] = assay: Antimicrobial activity against Salmonella Typhimurium ATCC 14028 assessed as inhibition of planktonic cell growth at IC50 after 24 hrs by […]; type: functional, organism-based; conditions: Salmonella enterica subsp. enterica serovar Typhimurium; procedure, shortened: as §1
Pseudomonas aeruginosa [7] = assay: Antimicrobial activity against Pseudomonas aeruginosa PA14 assessed as inhibition of planktonic cell growth at 20 uM after 24 hrs by […]; type: functional, organism-based; procedure, shortened: as §1
Pseudomonas aeruginosa [8] = assay: Antimicrobial activity against Pseudomonas aeruginosa PA14 assessed as inhibition of biofilm formation after 24 hrs by spectrophotometry; type: functional, organism-based; conditions: PA14, 24 h
Procedure, shortened: (§2)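 Static peg-lid biofilm prevention assay. Twofold serial dilutions in TSB diluted 1/20, 2–3 repeats per compound. Overnight S. Typhimurium ATCC14028 (LB-grown) or P. aeruginosa PA14 (TSB-grown) cultures were diluted 1:100, giving ~10^6 cells/well, then incubated 24 h at 25 °C without shaking. Pegs were PBS-washed, stained 30 min with 0.1% crystal violet, extracted with 30% acetic acid and read at OD570. IC50 was fitted from the concentration gradient.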

Salmonella typhimurium [9] = assay: Antimicrobial activity against Salmonella Typhimurium ATCC 14028 assessed as inhibition of planktonic cell growth at 20 uM after 24 hrs by […]; type: functional, organism-based; conditions: Salmonella enterica subsp. enterica serovar Typhimurium; procedure, shortened: as §1
Salmonella typhimurium [10] = assay: Antimicrobial activity against Salmonella Typhimurium ATCC 14028 assessed as inhibition of biofilm formation after 24 hrs by spectrophotometry; type: functional, organism-based, Salmonella enterica subsp. enterica serovar Typhimurium; conditions: Salmonella enterica, ATCC 14028, 24 h; procedure, shortened: as §2
Salmonella typhimurium [11] = assay: Antimicrobial activity against Salmonella Typhimurium ATCC 14028 assessed as inhibition of planktonic cell growth at 200 uM after 24 hrs by […]; type: functional, organism-based; conditions: Salmonella enterica subsp. enterica serovar Typhimurium; procedure, shortened: as §1
Salmonella typhimurium [12] = assay: Antimicrobial activity against Salmonella Typhimurium ATCC 14028 assessed as inhibition of planktonic cell growth at 40 uM after 24 hrs by […]; type: functional, organism-based; conditions: Salmonella enterica subsp. enterica serovar Typhimurium; procedure, shortened: as §1
Pseudomonas aeruginosa [13] = assay: Antimicrobial activity against Pseudomonas aeruginosa PA14 assessed as inhibition of planktonic cell growth at 5 uM after 24 hrs by […]; type: functional, organism-based; procedure, shortened: as §1
Pseudomonas aeruginosa [14] = assay: Antimicrobial activity against Pseudomonas aeruginosa PA14 assessed as inhibition of biofilm formation at 25 to 50 uM after 24 hrs by spectrophotometry; type: functional; procedure, shortened: as §2
Pseudomonas aeruginosa [15] = assay: Antimicrobial activity against Pseudomonas aeruginosa PA14 assessed as inhibition of planktonic cell growth at 100 uM after 24 hrs by […]; type: functional, organism-based; procedure, shortened: as §1
Salmonella typhimurium [16] = assay: Antimicrobial activity against Salmonella Typhimurium ATCC 14028 assessed as inhibition of planktonic cell growth at 80 uM after 24 hrs by […]; type: functional, organism-based; conditions: Salmonella enterica subsp. enterica serovar Typhimurium; procedure, shortened: as §1

Row | IC50 (Pseudomonas aeruginosa [8]) | IC50 (Salmonella typhimurium [10]) | Compound | growth inhibition (GI) (Pseudomonas aeruginosa [1]) | growth inhibition (GI) (Salmonella typhimurium [6]) | growth inhibition (GI) (Salmonella typhimurium [12]) | further results
1 |  |  | Nc1ncc(-c2ccc(Br)cc2)[nH]1 | inactive |  |  | growth inhibition (GI) (Pseudomonas aeruginosa [2]): Active; growth inhibition (GI) (Pseudomonas aeruginosa [3]): inactive
2 |  |  | Nc1ncc(-c2ccccc2)[nH]1 | inactive | inactive |  | growth inhibition (GI) (Salmonella typhimurium [4]): inactive; growth inhibition (GI) (Pseudomonas aeruginosa [5]): inactive
3 | 9.8 µM | 7.1 µM | CCCCNc1ncc(-c2ccc(Br)cc2)[nH]1 | inactive | inactive |  | growth inhibition (GI) (Pseudomonas aeruginosa [7]): inactive; growth inhibition (GI) (Salmonella typhimurium [9]): inactive
4 |  |  | Nc1ncc(-c2ccc(F)cc2)[nH]1 | inactive | inactive |  | growth inhibition (GI) (Salmonella typhimurium [11]): inactive; growth inhibition (GI) (Pseudomonas aeruginosa [2]): inactive
5 | 10.2 µM | 3.1 µM | CCCCCNc1ncc(-c2ccc(Br)cc2)[nH]1 | inactive | inactive | Active | growth inhibition (GI) (Pseudomonas aeruginosa [7]): inactive; growth inhibition (GI) (Salmonella typhimurium [9]): Active
6 | 1.2 µM | 2.9 µM | CC(C)CNc1ncc(-c2ccc(Br)cc2)[nH]1 | inactive | inactive | Active | growth inhibition (GI) (Pseudomonas aeruginosa [13]): inactive; growth inhibition (GI) (Salmonella typhimurium [9]): inactive
7 | > 800 µM | 27.5 µM | CCCCCCCCCCCCN1c2nccc[n+]2C[C@@]1(O)c1ccccc1.[Br-] |  | Active | Active | growth inhibition (GI) (Pseudomonas aeruginosa [14]): > 25%
8 | > 800 µM | 61.9 µM | CCCCCCCCCCCN1c2nccc[n+]2C[C@@]1(O)c1ccc(Cl)cc1.[Br-] |  |  |  | growth inhibition (GI) (Pseudomonas aeruginosa [14]): > 25%
9 |  |  | Nc1ncc(-c2ccc([N+](=O)[O-])cc2)[nH]1 | inactive | inactive | Active | growth inhibition (GI) (Pseudomonas aeruginosa [2]): inactive; growth inhibition (GI) (Pseudomonas aeruginosa [15]): Active
10 | > 800 µM | 24.6 µM | CCCCCCCCCCCN1c2nccc[n+]2C[C@@]1(O)c1ccccc1.[Br-] |  | Active | Active | growth inhibition (GI) (Pseudomonas aeruginosa [14]): > 25%
11 | > 800 µM | 180 µM | CCCCCCCCCCCCCCN1c2nccc[n+]2C[C@@]1(O)c1ccccc1.[Br-] |  |  |  | growth inhibition (GI) (Pseudomonas aeruginosa [14]): > 25%
12 | 0.7 µM | 2.2 µM | CCCCCNc1ncc(-c2ccc(Cl)c(Cl)c2)[nH]1 | inactive |  |  | growth inhibition (GI) (Pseudomonas aeruginosa [13]): inactive
13 | 7.2 µM | 12.1 µM | Brc1ccc(-c2cnc(NC3CCCC3)[nH]2)cc1 | inactive | inactive |  | growth inhibition (GI) (Pseudomonas aeruginosa [7]): inactive; growth inhibition (GI) (Salmonella typhimurium [9]): inactive
14 | 1.2 µM | 4.9 µM | CC(C)CNc1ncc(-c2ccccc2)[nH]1 | inactive | inactive | inactive | growth inhibition (GI) (Pseudomonas aeruginosa [13]): inactive
15 | > 800 µM | 81.6 µM | CCCCCCCCCCCCCN1c2nccc[n+]2C[C@@]1(O)c1ccccc1.[Br-] |  |  |  | growth inhibition (GI) (Pseudomonas aeruginosa [14]): > 25%
16 | 0.9 µM | 2 µM | CC(C)CNc1ncc(-c2ccc(Cl)cc2)[nH]1 | inactive | inactive | Active | growth inhibition (GI) (Pseudomonas aeruginosa [13]): inactive; growth inhibition (GI) (Salmonella typhimurium [9]): inactive
17 | 3.1 µM | 41.8 µM | CCCCCCCCNc1ncc(-c2ccc(S(C)(=O)=O)cc2)[nH]1 | inactive | inactive |  | growth inhibition (GI) (Pseudomonas aeruginosa [7]): inactive; growth inhibition (GI) (Salmonella typhimurium [16]): inactive
18 |  |  | Nc1ncc(-c2ccc(Cl)cc2)[nH]1 | inactive | inactive | inactive | growth inhibition (GI) (Pseudomonas aeruginosa [13]): inactive
19 | 15.8 µM | 191 µM | CSc1ccc(-c2cnc(NC3CCCCC3)[nH]2)cc1 | inactive |  |  | growth inhibition (GI) (Pseudomonas aeruginosa [7]): inactive
